High-throughput results (PubChem)
CAL PDZ FP-1 – blocks peptide binding to the human CAL PDZ domain; Q9HD26; purified CAL PDZ, TMR-peptide fluorescence polarization, 1 h; inhibition, % at 24.9 µM; hit rate 0.92% among 300,000; AID 602252;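 active means mean inhibition of at least 30% with at least half of replicates also reaching 30%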;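 further: 0% = DMSO neutral control and 100% = excess unlabeled competitor peptide PRC23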
CAL PDZ FP-2 – inhibitors of human CAL PDZ peptide binding; purified CAL PDZ, TMR-peptide fluorescence polarization, 1 h; inhibition, % at 20 µM; hit rate 0.02% among 330,000; AID 504414;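 active means highest replicate inhibition of at least 40%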;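 further: plate controls were DMSO neutral control wells for no effect and unlabeled competitor peptide control wells for full effect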
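System: tagged CAL PDZ domain. Schedule: 1 h room-temperature incubation prior to read. Signal: fluorescence polarization (mP). Measure: percent inhibition from loss of millipolarization.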
ARNT-TACC3 inh – ARNT/TACC3 interaction disruption; Q9Y6A5; AlphaScreen His-ARNT PAS-B/GST-TACC3 binding, luminescence; TACC3 fragment carries E629A point mutation; inhibition, % at 9.99 µM; hit rate 0.66% among 390,000; AID 623870;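 active means mean inhibition of replicates at least 50% and at least half of replicates each reaching 50%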;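 further: 0% = complete ARNT plus TACC3 wells and 100% = ARNT alone without TACC3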
AlphaScreen ctr – AlphaScreen artifact in ARNT/TACC3 counter-screen; shares compounds with ARNT-TACC3 inh; His-ARNT PASB-GST AlphaScreen artifact counter-screen, luminescence; AC50, µM (highest dose often 68 µM), for the others: top-dose activity change, negative = signal decrease; hit rate 50% among 1,200; AID 651705;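 active means every separate test run was called active for a drop in luminescence, with AC50 within twice the top valid dose, actives reach about 71 µM in these data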
Numbers without * were called inactive; [ ] = remark or other dose. Only some compounds are listed: those with a hit (about 1.2% of all), similar ones and a draw of the others.

COc1cc2c(cc1OC)-c1cc(Nc3ccccc3)nc(=O)n1CC2 was read as CAL PDZ FP-2 -2.6 and ARNT-TACC3 inh 25.8.
For Cn1c(SCC(=O)c2ccc(F)cc2)nnc1-c1ccccc1N the results were CAL PDZ FP-1 -4.2, CAL PDZ FP-2 -1.4 and ARNT-TACC3 inh 1.6.
For Cn1c(-c2ccc(=O)[nH]c2)nc2ccccc21 the results were CAL PDZ FP-1 3.9 and CAL PDZ FP-2 -0.4.
N#Cc1ccc(C(=O)Nc2nnc(-c3ccccn3)o2)cc1 was read as CAL PDZ FP-1 -0.7, CAL PDZ FP-2 0.9, ARNT-TACC3 inh 54.4* and AlphaScreen ctr -21.9%.
Screening COc1ccccc1NC(=O)N[C@@H]1CC[C@H](CC(=O)N[C@H](C)c2ccccc2)O[C@@H]1CO returned ARNT-TACC3 inh 4.5.
`c1ccc(-c2noc(-c3ccno3)n2)nc1` gave CAL PDZ FP-1 16.6 and CAL PDZ FP-2 0.4.
`Cc1ccc(OCCOc2cccc(Br)c2)c([N+](=O)[O-])n1` gave CAL PDZ FP-1 -1.4, CAL PDZ FP-2 -0.3 and ARNT-TACC3 inh -10.9.
For COc1ccc(CN(C)C[C@H]2Oc3ccc(NC(=O)C4CC4)cc3C(=O)N([C@H](C)CO)C[C@H]2C)cc1 the results were ARNT-TACC3 inh 1.3.
For CCOC(=O)CC(NC(=O)Cc1ccccc1)c1ccccc1Cl (stereo not given) the results were CAL PDZ FP-1 -4.6, CAL PDZ FP-2 -0.3 and ARNT-TACC3 inh -3.0.
O=C(C[C@@H]1CC[C@H](NS(=O)(=O)c2ccccc2)[C@@H](CO)O1)NCc1ccncn1 was read as ARNT-TACC3 inh -7.1.
`COc1ccc(S(=O)(=O)NCCS(=O)(=O)N2CCN(c3ccccc3)CC2)cc1` gave CAL PDZ FP-1 0.3, CAL PDZ FP-2 -1.4 and ARNT-TACC3 inh -5.6.
For Cc1nnc(NC(=O)CSc2nnc(CNC(=O)C34CC5CC(CC(C5)C3)C4)n2C2CCCCC2)s1 the results were CAL PDZ FP-1 2.1, CAL PDZ FP-2 -0.6 and ARNT-TACC3 inh -0.8.
`CCCn1cc(NC(=O)c2cc(-c3ccccc3)on2)cn1` gave CAL PDZ FP-1 0.2, CAL PDZ FP-2 -3.7 and ARNT-TACC3 inh -3.0.
For Cc1cc(Cl)ccc1OCC(=O)NC1CCCC1 the results were CAL PDZ FP-1 -2.2, CAL PDZ FP-2 -0.8 and ARNT-TACC3 inh -3.7.
Screening CCCCC(=O)NC(c1cccc([N+](=O)[O-])c1)c1ccc2cccnc2c1O (stereo not given) returned CAL PDZ FP-1 -2.8, CAL PDZ FP-2 -0.8, ARNT-TACC3 inh 61.1* and AlphaScreen ctr 8.12µM*.
Screening CCCNC(=O)Nc1ccc2c(c1)C(=O)N(C)[C@@H]1CC[C@@H](CC(=O)NC3CCC3)O[C@H]1CO2 returned ARNT-TACC3 inh -10.6.
CCN(CC)CCN(C(=O)/C=C/c1cccs1)c1nc2ccc(OC)cc2s1 was read as CAL PDZ FP-1 -2.6, CAL PDZ FP-2 -1.1 and ARNT-TACC3 inh 1.9.
`COc1cc(NC(=O)Cc2ccccc2)ccc1NC(=O)Cc1ccccc1` gave CAL PDZ FP-1 2.3, CAL PDZ FP-2 -0.2 and ARNT-TACC3 inh 29.2.
Screening CCOc1ccc(C2=Nn3c(nnc3-c3ccccn3)SC2)cc1 returned CAL PDZ FP-1 -0.6, CAL PDZ FP-2 -5.9, ARNT-TACC3 inh 63.2* and AlphaScreen ctr -26.9%.
For COc1ccc(C(=O)NNC(=O)Cc2coc3cc(OC)ccc23)cc1 the results were CAL PDZ FP-1 -0.3, CAL PDZ FP-2 -1.5, ARNT-TACC3 inh 57.5* and AlphaScreen ctr -6.8%.
Screening CN(C)CCNC(=O)c1cccc2nc3cccc(F)c3nc12 returned CAL PDZ FP-1 -1.1, CAL PDZ FP-2 -0.6 and ARNT-TACC3 inh 7.5.
For COc1cc(N)c(C(=O)c2nccc3cc(OC)c(OC)cc23)cc1OC the results were CAL PDZ FP-1 5.4, CAL PDZ FP-2 0.6 and ARNT-TACC3 inh 6.3.
CCCCNC(=O)c1cc(-c2ccccc2)on1 was read as AlphaScreen ctr 5.3%[38 µM].
`COc1ccc(C2(C)NC(=O)N(CC(=O)Nc3ccc4ccccc4c3)C2=O)cc1OC` (stereo not given) gave CAL PDZ FP-1 -0.1, CAL PDZ FP-2 -2.9 and ARNT-TACC3 inh -2.9.
Screening Cc1noc(C)c1NC(=O)Nc1ccc2c(c1)C(=O)N([C@H](C)CO)C[C@@H](C)[C@H](CN(C)S(=O)(=O)c1cn(C)cn1)OCCCC[C@H](C)O2 returned ARNT-TACC3 inh -6.2.
O=C(O)c1cccc(-n2nnnc2SCc2ccccc2Cl)c1 was read as CAL PDZ FP-1 -4.8, CAL PDZ FP-2 -0.8 and ARNT-TACC3 inh -3.8.
`O=S(=O)(N[C@H]1CC[C@@H](CCn2cc(-c3ccccn3)nn2)O[C@@H]1CO)c1cccc(F)c1` gave ARNT-TACC3 inh 67.7* and AlphaScreen ctr 33.6µM*.
`Cc1ccc(S(=O)(=O)N2c3ccccc3-c3c(ssc3=S)C2(C)C)cc1` gave CAL PDZ FP-1 -0.9, CAL PDZ FP-2 -2.6 and ARNT-TACC3 inh 17.1.
For C[C@H](CO)N1C[C@H](C)[C@H](CN(C)C(=O)c2cnccn2)Oc2ncc(-c3ccccc3F)cc2C1=O the results were ARNT-TACC3 inh -2.0.
`Cc1cccc(S(=O)(=O)N[C@H]2CC[C@H](CCn3cc(-c4ccccn4)nn3)O[C@H]2CO)c1` gave ARNT-TACC3 inh 90.2* and AlphaScreen ctr 56.7µM*.
CCN1/C(=C2\OC(=S)N(C)C2=O)C=Cc2ccccc21 was read as CAL PDZ FP-2 0.8 and ARNT-TACC3 inh -8.7.
`O=C(Nc1nnc(-c2ccncc2)o1)c1ccccc1` gave CAL PDZ FP-1 -1.3, CAL PDZ FP-2 -1.2, ARNT-TACC3 inh 51.6* and AlphaScreen ctr -15.0%.
Screening O=C(O)CSCc1cn2cc(Cl)ccc2n1 returned CAL PDZ FP-1 0.4, CAL PDZ FP-2 -0.3 and ARNT-TACC3 inh -6.4.
For Cc1cccc(CNC(=O)c2cc(-c3ccccc3)on2)c1 the results were AlphaScreen ctr 46.9µM*.
`Cc1ccc(Nc2c(-c3ccccn3)nc3cc(C)ccn23)cc1` gave CAL PDZ FP-1 -8.6, CAL PDZ FP-2 -0.1, ARNT-TACC3 inh 62.0* and AlphaScreen ctr 12.7µM*.
`O=C(C[C@H]1C=C[C@@H](NC(=O)C2CC2)[C@@H](CO)O1)Nc1nccs1` gave ARNT-TACC3 inh 33.9* and AlphaScreen ctr -3.3%[38 µM].
Screening CCc1ccc(S(=O)(=O)Nc2cc(SCC(=O)O)c(O)c3ccccc23)cc1 returned CAL PDZ FP-1 16.1 and CAL PDZ FP-2 18.8.
CC(C)NC(=O)N(C)C[C@H]1Oc2ccc(NS(=O)(=O)c3ccc(F)cc3)cc2CC(=O)N([C@@H](C)CO)C[C@H]1C was read as ARNT-TACC3 inh 0.7.
Screening O=C(C[C@H]1CC[C@@H]2[C@H](COC[C@H](O)CN2C(=O)c2ccccc2F)O1)NCc1ccc(Cl)cc1 returned ARNT-TACC3 inh -11.4.
For C[C@@H]1CN([C@@H](C)CO)C(=O)c2cc(NC(=O)c3ccccc3)ccc2O[C@@H](C)CCCCO[C@@H]1CN(C)Cc1ccc2c(c1)OCO2 the results were ARNT-TACC3 inh -1.1.
